The target in one data set is Glutamate NMDA receptor. Kind of data set: Binding affinity at glycine binding site of NMDA receptor in rat cortical membranes by [3H]L-689,560 displacement. The format is cell membranes, Membrane.
For the next data set, the species on record is Rattus norvegicus. Kind of data set: Inhibition of NMDA-induced depolarizations in rat cortical wedges. The format is functional.
In data set [1] the test system is Mus musculus. As to the kind of experiment: Ability to prevent NMDA-induced hyperlocomotion in the mouse following iv administration of 10 mg/kg dose; 2/9. The format is functional.
Data set [2] in a line: Solubility in 0.1 m aqueous D-arginine at pH 9. The format is physicochemical.
Data set [3] relates to Mus musculus. Kind of data set: Ability to prevent NMDA-induced hyperlocomotion in the mouse following iv administration of 20 mg/kg dose; 6/9. The format is functional. Put shortly: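 CD1 mice (25-30 g) received NMDA 300 mg/kg sc. Test compound was given iv via a tail vein 15 min before NMDA, dissolved in buffered saline (pH 7-9) or 0.1 M aqueous D-arginine; saline-dosed controls; usually 9-10 mice per dose. Time to onset and duration of hyperlocomotion recorded up to 15 min. Score = number of animals reaching 15 min post-NMDA.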

For data set [4], the system named is Mus musculus. As to the kind of experiment: Ability to prevent NMDA-induced hyperlocomotion in the mouse following iv administration of 3 mg/kg dose; 0/9. The format is functional.
Data set [5] concerns Mus musculus. As to the kind of experiment: Ability to prevent NMDA-induced hyperlocomotion in the mouse following iv administration of 30 mg/kg dose; 5/9. The format is functional.
A short description of data set [6]: Solubility in 0.1 M aqueous D-arginine at pH 9.
Data set [7] is described as follows: Solubility in water at pH 4-5. The format is physicochemical.
Data set [8] deals with Mus musculus. Kind of data set: Ability to prevent NMDA-induced hyperlocomotion in the mouse following iv administration of 10 mg/kg dose; 5/10. The format is functional.
Data set [9] concerns Mus musculus. As to the kind of experiment: Ability to prevent NMDA-induced hyperlocomotion in the mouse following iv administration of 3 mg/kg dose; 3/10. The format is functional.
Data set [10] relates to Mus musculus. As to the kind of experiment: Ability to prevent NMDA-induced hyperlocomotion in the mouse following iv administration of 15 mg/kg dose; 3/10. The format is functional.
Data set [11] deals with Mus musculus. As to the kind of experiment: Ability to prevent NMDA-induced hyperlocomotion in the mouse following iv administration of 20 mg/kg dose; 0/6. The format is functional.
In data set [12] the test system is Mus musculus. As to the kind of experiment: Ability to prevent NMDA-induced hyperlocomotion in the mouse following iv administration of 20 mg/kg dose; 1/9. The format is functional.
Data set [13] has as its system Mus musculus. Kind of data set: Ability to prevent NMDA-induced hyperlocomotion in the mouse following iv administration of 30 mg/kg dose; 10/10. The format is functional.
Data set [14] deals with Mus musculus. As to the kind of experiment: Ability to prevent NMDA-induced hyperlocomotion in the mouse following iv administration of 20 mg/kg dose; 0/9. The format is functional.

In brackets after ≈: the same amount, converted by molar mass. Some results are limits rather than exact numbers.

In turn, `Oc1nc2cc(Cl)c(Cl)cc2nc1O` [2,3-DIHYDROXY-6,7-DICHLOROQUINOXALINE] registered a half-maximal inhibitory concentration (IC50) on Glutamate NMDA receptor of 2000 nM.
Consider `Oc1nc2cc(Cl)c(Cl)c(Cn3ccnn3)c2nc1O`, for which the IC50 on Glutamate NMDA receptor is 1 nM. In the data set filed under Rattus norvegicus, this compound came in with an EC50 of 350 nM.
Turning to `CCC(c1c(Cl)c(Cl)cc2nc(O)c(O)nc12)n1cnnc1` (stereo unspecified), the “No. protected/ No.dosed” value was 2 in the data set on Mus musculus [1], 6 in the data set with Mus musculus [3], 0 in the data set with Mus musculus [4] and 5 in the data set on Mus musculus [5]. Also, the concentration for half-maximal inhibition (IC50) at Glutamate NMDA receptor came to 2.6 nM. The compound further gave a solubility in data set [2] greater than 5000 µg/mL. The compound also gave an EC50 in the data set filed under Rattus norvegicus of 90 nM.
The compound `Oc1nc2cc(Cl)c(Cl)c(Cn3cnnc3)c2nc1O` gave an IC50 on Glutamate NMDA receptor of 81 nM. In the data set filed under Rattus norvegicus, this compound came in with a half-maximal effective concentration (EC50) of 1090 nM.
The compound `Cc1nccn1Cc1c(Cl)c(Cl)cc2nc(O)c(O)nc12` showed an IC50 on Glutamate NMDA receptor of 109 nM.
With `CCC(c1c(Cl)c(Cl)cc2nc(O)c(O)nc12)n1cncn1` (stereo unspecified), at Glutamate NMDA receptor, the IC50 stood at 4 nM. In addition, in data set [2], the solubility was roughly 1000 µg/mL (≈ 2940 µM). In the data set listed under Rattus norvegicus, the EC50 is 420 nM.
In turn, `Oc1nc2cc(Cl)c(Cl)c(Cn3cncn3)c2nc1O` showed a half-maximal inhibitory concentration (IC50) at Glutamate NMDA receptor of 25 nM. The compound further showed a solubility in [6] of less than 10 µg/mL.
Regarding `CCCn1cnc(Cc2c(Cl)c(Cl)cc3nc(O)c(O)nc23)c1`, the IC50 at Glutamate NMDA receptor is 4.4 nM. Moreover, the midpoint of the response in the data set filed under Rattus norvegicus, the EC50, lay at 350 nM. For the same compound, the “No. protected/ No.dosed” value in the data set with Mus musculus [3] is recorded as 6. This compound also registered a solubility in data set [7] greater than 10000 µg/mL.
`O=c1[nH]c2cc(Cl)c(Cl)c([N+](=O)[O-])c2[nH]c1=O` [LICOSTINEL]: the “No. protected/ No.dosed” value worked out at 5 with Mus musculus [8], 3 with Mus musculus [9] and 3 in the data set on Mus musculus [10]. Moreover, the 50% inhibitory concentration (IC50) on Glutamate NMDA receptor is 1.4 nM. A half-maximal effect in the data set filed under Rattus norvegicus (EC50) was put at 1100 nM.
`CCC(c1c(Cl)c(Cl)cc2nc(O)c(O)nc12)n1ccnn1` (stereo unspecified): the “No. protected/ No.dosed” value with Mus musculus [11] was found to be 0. Also, the 50% inhibitory concentration (IC50) at Glutamate NMDA receptor amounted to 0.75 nM. Further, the solubility in data set [2] was less than 1000 µg/mL. Further, the 50% effective concentration (EC50) in the data set listed under Rattus norvegicus was determined as 290 nM.
`CN1CCN(Cc2cn(Cc3c(Cl)c(Cl)cc4nc(O)c(O)nc34)nn2)CC1` displayed a half-inhibitory concentration (IC50) on Glutamate NMDA receptor of 7.6 nM. Moreover, the “No. protected/ No.dosed” value with Mus musculus [12] worked out at 1. The compound also gave an EC50 in the data set filed under Rattus norvegicus of 88 nM. The same compound yielded a solubility in data set [7] greater than 10000 µg/mL.
Take `C[C@@H]1CN(O)C(=O)[C@@H]1N`: the “No. protected/ No.dosed” value with Mus musculus [8] was 5; in the data set with Mus musculus [13], 10. The compound also registered an IC50 at Glutamate NMDA receptor of 1200 nM. This compound yielded an EC50 in the data set filed under Rattus norvegicus of 16000 nM.
As to `CCN(CC)Cc1cn(Cc2c(Cl)c(Cl)cc3nc(O)c(O)nc23)nn1`, the IC50 on Glutamate NMDA receptor turned out to be 6 nM. Besides, the “No. protected/ No.dosed” value with Mus musculus [14] came to 0. In the data set listed under Rattus norvegicus, this compound displayed a 50% effective concentration (EC50) of 150 nM.
In turn, `Cc1ncn(Cc2c(Cl)c(Cl)cc3nc(O)c(O)nc23)n1` gave a half-inhibitory concentration (IC50) on Glutamate NMDA receptor of 24 nM. In the data set listed under Rattus norvegicus, this compound yielded an EC50 of 640 nM.
At Glutamate NMDA receptor, `Oc1nc2cc(Cl)c(Cl)c(Cn3cccn3)c2nc1O` returned a half-inhibitory concentration (IC50) of 5 nM. In addition, in [6], the solubility is less than 10 µg/mL.
At Glutamate NMDA receptor, `Oc1nc2cc(Cl)c(Cl)c(Cc3ccccn3)c2nc1O` registered an IC50 of 30 nM. For the same compound, the EC50 in the data set filed under Rattus norvegicus stood at 4100 nM. In data set [7], this compound returned a solubility of less than 1000 µg/mL.
For `Cc1ncnn1Cc1c(Cl)c(Cl)cc2nc(O)c(O)nc12`, the IC50 at Glutamate NMDA receptor came out at 190 nM.
The same measure, in the same setting: the figure for `Cn1nnc(Cc2c(Cl)c(Cl)cc3nc(O)c(O)nc23)n1` is 78 nM.
Turning to `CCC(c1c(Cl)c(Cl)cc2nc(O)c(O)nc12)n1ccnc1` (stereo unspecified), the IC50 on Glutamate NMDA receptor came to 3.1 nM. In addition, the “No. protected/ No.dosed” value in the data set with Mus musculus [14] is listed as 0. The compound also returned an EC50 in the data set listed under Rattus norvegicus of 90 nM.
Take `Oc1nc2cc(Cl)c(Cl)c(Cn3ccnc3)c2nc1O`: on Glutamate NMDA receptor, the half-maximal inhibitory concentration (IC50) is 23 nM. Also, the half-maximal effective concentration (EC50) in the data set listed under Rattus norvegicus turned out to be 1300 nM.

The values are drawn from ChEMBL document CHEMBL1134499, “Structure-activity relationships of 1,4-dihydro-(1H,4H)-quinoxaline-2,3-diones as N-methyl-D-aspartate (glycine site) receptor antagonists. 1. Heterocyclic substituted 5-alkyl derivatives” (J Med Chem, 2001).
